The source of these data is ChEMBL document CHEMBL1151981, “Bioactive pyridine-N-oxide disulfides from Allium stipitatum” (J Nat Prod, 2009).

Experiment [1] concerns Mycobacterium tuberculosis. The experiment in a line: Antibacterial activity against Mycobacterium bovis BCG after 14 days by spot-culture growth inhibition assay. The class given is functional. The note with it: variant bovis BCG, 336 h. The gist of the method:
(§1)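 Mid-exponential cultures (BCG rotated in 7H9/ADC/Tween 80; H37Rv standing in 7H9/OADC/Tween 80) diluted to 10³ cells/mL. 5 µL spotted onto 7H10 agar with 10% OADC containing compound at 0.01, 0.1, 0.5, 1 and 5 µg/mL. Incubated at 37 °C for 14 days. MIC taken as lowest concentration with no growth; no-compound well as growth control.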

Experiment [2] concerns Mycobacterium tuberculosis. The experiment in a line: Antibacterial activity against Mycobacterium bovis BCG at 0.01 to 5 ug/ml after 14 days by spot-culture growth inhibition assay. In kind it is functional, organism-based. The note with it: variant bovis BCG. The gist of the method:
as §1

Values after ≈ are worked out from the molar mass of the structure shown. Active and inactive are the calls of the source.

As a reminder, the MIC is the smallest concentration in the dilution series that meets the test's criterion for growth inhibition. Low readings indicate inhibition by little substance, high ones a need for much substance. In the case of `CSCSSc1cccc[n+]1[O-]`, the MIC in experiment [1] came out at 0.1 µg/mL (≈ 0.456 µM). For the same molecule, in experiment [2], the outcome was Active.
Take `CSSc1cccc[n+]1[O-]`: 0.1 µg/mL (≈ 0.577 µM) was the least that counted as inhibitory in experiment [1] (MIC). Further, the outcome in experiment [2] was Active.
